Measurements published in ChEMBL document CHEMBL1914423, “New imidazo[2,1-b]thiazole derivatives: synthesis, in vitro anticancer evaluation, and in silico studies” (Eur J Med Chem, 2011).
pIC50: −log10 of the molar value.

Test system: IGROV-1
Test: Anticancer activity against human IGROV1 cells assessed as cell growth at 10^-5 M after 48 hrs by SRB assay
Assay type: functional
Conditions: IGROV-1, 48 h, read-out: Activity
Outline: (§1)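 NCI-60 single-dose screen at one concentration. Cells grown in RPMI 1640 with 5% FBS and 2 mM L-glutamine, plated at 5000–40,000 cells/well, and pre-incubated 24 h at 37 °C in 5% CO2 before DMSO-dissolved drug was added. Cells fixed with TCA, SRB-stained, absorbance read at 515 nm. Percent growth calculated against time-zero and untreated control plates.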

Compound	growth at 10 µM [%]
COc1cccc(-c2nc3sccn3c2-c2ccnc(NCCNC(=O)c3cccc(C(F)(F)F)c3)n2)c1	53.4

Test system: COLO 205
Test: Anticancer activity against human COLO205 cells assessed as cell growth at 10^-5 M after 48 hrs by SRB assay
Assay type: functional
Conditions: COLO 205, 48 h, read-out: Activity
Outline: as §1

Compound	growth at 10 µM [%]
COc1cccc(-c2nc3sccn3c2-c2ccnc(NCCNC(=O)c3cccc(C(F)(F)F)c3)n2)c1	46.1

Test system: MDA-MB-468
Test: Anticancer activity against human MDA-MB-468 cells assessed as cell growth at 10^-5 M after 48 hrs by SRB assay
Assay type: functional
Conditions: MDA-MB-468, 48 h, read-out: Activity

Compound	growth at 10 µM [%]
COc1cccc(-c2nc3sccn3c2-c2ccnc(NCCNC(=O)c3cccc(C(F)(F)F)c3)n2)c1	71.1

Test system: M14
Test: Anticancer activity against human M14 cells assessed as cell growth at 10^-5 M after 48 hrs by SRB assay
Assay type: functional
Conditions: M14, 48 h, read-out: Activity
Outline: as §1

Compound	growth at 10 µM [%]
COc1cccc(-c2nc3sccn3c2-c2ccnc(NCCNC(=O)c3cccc(C(F)(F)F)c3)n2)c1	46.5

Test system: UACC-62
Test: Anticancer activity against human UACC62 cells assessed as cell growth at 10^-5 M after 48 hrs by SRB assay
Assay type: functional
Conditions: UACC-62, 48 h, read-out: Activity
Outline: (§2)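 NCI-60 single-dose screen: cells in RPMI 1640 with 5% FBS and 2 mM L-glutamine, plated at 5000–40,000 cells/well by doubling time, and preincubated 24 h at 37 °C. Compound given at one concentration from DMSO stock. Cells TCA-fixed and SRB-stained, absorbance at 515 nm. Percent growth relative to time-zero and untreated controls; inhibition % = 100 − growth %.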

Compound	growth at 10 µM [%]
COc1cccc(-c2nc3sccn3c2-c2ccnc(NCCNC(=O)c3cccc(C(F)(F)F)c3)n2)c1	30.1

Test system: NCI/ADR-RES
Test: Anticancer activity against human NCI/ADR-RES cells assessed as cell growth at 10^-5 M after 48 hrs by SRB assay
Assay type: functional
Conditions: read-out: Activity

Compound	growth at 10 µM [%]
COc1cccc(-c2nc3sccn3c2-c2ccnc(NCCNC(=O)c3cccc(C(F)(F)F)c3)n2)c1	38.4

Test system: MDA-MB-435
Test: Anticancer activity against human MDA-MB-435 cells assessed as cell growth at 10^-5 M after 48 hrs by SRB assay
Assay type: functional
Conditions: MDA-MB-435, 48 h, read-out: Activity

Compound	growth at 10 µM [%]
COc1cccc(-c2nc3sccn3c2-c2ccnc(NCCNC(=O)c3cccc(C(F)(F)F)c3)n2)c1	38.8

Test system: MOLT-4
Test: Anticancer activity against human MOLT4 cells assessed as cell growth at 10^-5 M after 48 hrs by SRB assay
Assay type: functional
Conditions: MOLT-4, 48 h, read-out: Activity

Compound	growth at 10 µM [%]
COc1cccc(-c2nc3sccn3c2-c2ccnc(NCCNC(=O)c3cccc(C(F)(F)F)c3)n2)c1	48

Test system: SNB-19
Test: Anticancer activity against human SNB19 cells assessed as cell growth at 10^-5 M after 48 hrs by SRB assay
Assay type: functional
Conditions: SNB-19, 48 h, read-out: Activity

Compound	growth at 10 µM [%]
COc1cccc(-c2nc3sccn3c2-c2ccnc(NCCNC(=O)c3cccc(C(F)(F)F)c3)n2)c1	102

Test system: A549
Test: Anticancer activity against human A549 cells assessed as cell growth at 10^-5 M after 48 hrs by SRB assay
Assay type: functional
Conditions: A549, 48 h, read-out: Activity
Outline: as §1

Compound	growth at 10 µM [%]
COc1cccc(-c2nc3sccn3c2-c2ccnc(NCCNC(=O)c3cccc(C(F)(F)F)c3)n2)c1	56

Test system: OVCAR-4
Test: Anticancer activity against human OVCAR4 cells assessed as cell growth at 10^-5 M after 48 hrs by SRB assay
Assay type: functional
Conditions: OVCAR-4, 48 h, read-out: Activity

Compound	growth at 10 µM [%]
COc1cccc(-c2nc3sccn3c2-c2ccnc(NCCNC(=O)c3cccc(C(F)(F)F)c3)n2)c1	89

Test system: PC-3
Test: Anticancer activity against human PC3 cells assessed as cell growth at 10^-5 M after 48 hrs by SRB assay
Assay type: functional
Conditions: PC-3, 48 h, read-out: Activity

Compound	growth at 10 µM [%]
COc1cccc(-c2nc3sccn3c2-c2ccnc(NCCNC(=O)c3cccc(C(F)(F)F)c3)n2)c1	55

Test system: not listed separately
Test: Antiproliferative activity against human A375P cells after 48 hrs by MTT assay
Assay type: functional, cell-based
Conditions: not given
Outline: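 A375P cells in DMEM with 10% FBS at 37 °C, 5% CO2. Seeded at 5×10³ cells/well, held 24 h, then treated with 12-point 3-fold serial dilutions for 48 h. Viability by MTT reduction. IC50 values are means of triplicate experiments.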

Compound	pIC50
COc1cccc(-c2nc3sccn3c2-c2ccnc(NCCNC(=O)c3cccc(C(F)(F)F)c3)n2)c1	5.32

Test system: SN12C
Test: Anticancer activity against human SN12C cells assessed as cell growth at 10^-5 M after 48 hrs by SRB assay
Assay type: functional
Conditions: read-out: Activity

Compound	growth at 10 µM [%]
COc1cccc(-c2nc3sccn3c2-c2ccnc(NCCNC(=O)c3cccc(C(F)(F)F)c3)n2)c1	65.2

Test system: HCC 2998
Test: Anticancer activity against human HCC2998 cells assessed as cell growth at 10^-5 M after 48 hrs by SRB assay
Assay type: functional
Conditions: HCC 2998, 48 h, read-out: Activity
Outline: as §1

Compound	growth at 10 µM [%]
COc1cccc(-c2nc3sccn3c2-c2ccnc(NCCNC(=O)c3cccc(C(F)(F)F)c3)n2)c1	87.1

Test system: SW-620
Test: Anticancer activity against human SW620 cells assessed as cell growth at 10^-5 M after 48 hrs by SRB assay
Assay type: functional
Conditions: SW-620, 48 h, read-out: Activity
Outline: as §2

Compound	growth at 10 µM [%]
COc1cccc(-c2nc3sccn3c2-c2ccnc(NCCNC(=O)c3cccc(C(F)(F)F)c3)n2)c1	103

Test system: SF-295
Test: Anticancer activity against human SF295 cells assessed as cell growth at 10^-5 M after 48 hrs by SRB assay
Assay type: functional
Conditions: SF-295, 48 h, read-out: Activity

Compound	growth at 10 µM [%]
COc1cccc(-c2nc3sccn3c2-c2ccnc(NCCNC(=O)c3cccc(C(F)(F)F)c3)n2)c1	54.2

Test system: K562
Test: Anticancer activity against human K562 cells assessed as cell growth at 10^-5 M after 48 hrs by SRB assay
Assay type: functional
Conditions: K562, 48 h, read-out: Activity
Outline: as §1

Compound	growth at 10 µM [%]
COc1cccc(-c2nc3sccn3c2-c2ccnc(NCCNC(=O)c3cccc(C(F)(F)F)c3)n2)c1	48.1

Test system: SK-MEL-28
Test: Anticancer activity against human SK-MEL-28 cells assessed as cell growth at 10^-5 M after 48 hrs by SRB assay
Assay type: functional
Conditions: SK-MEL-28, 48 h, read-out: Activity

Compound	growth at 10 µM [%]
COc1cccc(-c2nc3sccn3c2-c2ccnc(NCCNC(=O)c3cccc(C(F)(F)F)c3)n2)c1	75.9

Test system: NCI-H460
Test: Anticancer activity against human NCI-H460 cells assessed as cell growth at 10^-5 M after 48 hrs by SRB assay
Assay type: functional
Conditions: NCI-H460, 48 h, read-out: Activity

Compound	growth at 10 µM [%]
COc1cccc(-c2nc3sccn3c2-c2ccnc(NCCNC(=O)c3cccc(C(F)(F)F)c3)n2)c1	74.3

Test system: CAKI-1
Test: Anticancer activity against human Caki1 cells assessed as cell growth at 10^-5 M after 48 hrs by SRB assay
Assay type: functional
Conditions: CAKI-1, 48 h, read-out: Activity
Outline: as §1

Compound	growth at 10 µM [%]
COc1cccc(-c2nc3sccn3c2-c2ccnc(NCCNC(=O)c3cccc(C(F)(F)F)c3)n2)c1	50.6

Test system: UACC-257
Test: Anticancer activity against human UACC257 cells assessed as cell growth at 10^-5 M after 48 hrs by SRB assay
Assay type: functional
Conditions: UACC-257, 48 h, read-out: Activity
Outline: as §2

Compound	growth at 10 µM [%]
COc1cccc(-c2nc3sccn3c2-c2ccnc(NCCNC(=O)c3cccc(C(F)(F)F)c3)n2)c1	78.4

Test system: HL-60(TB)
Test: Anticancer activity against human HL-60(TB) cells assessed as cell growth at 10^-5 M after 48 hrs by SRB assay
Assay type: functional
Conditions: HL-60, 48 h, read-out: Activity
Outline: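 NCI-60 single-dose screen. Cells in RPMI 1640 with 5% FBS and 2 mM L-glutamine were plated at 5000–40,000 cells/well and preincubated 24 h at 37 °C before one compound concentration. Time-zero plates were TCA-fixed at drug addition. For suspension cells, settled cells were fixed with cold TCA, then SRB-stained and read at 515 nm. Percent growth was calculated from time-zero, control and treated absorbances.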

Compound	growth at 10 µM [%]
COc1cccc(-c2nc3sccn3c2-c2ccnc(NCCNC(=O)c3cccc(C(F)(F)F)c3)n2)c1	83.6

Test system: SK-MEL-5
Test: Anticancer activity against human SK-MEL-5 cells assessed as cell growth at 10^-5 M after 48 hrs by SRB assay
Assay type: functional
Conditions: SK-MEL-5, 48 h, read-out: Activity

Compound	growth at 10 µM [%]
COc1cccc(-c2nc3sccn3c2-c2ccnc(NCCNC(=O)c3cccc(C(F)(F)F)c3)n2)c1	48.4

Test system: RXF 393
Test: Anticancer activity against human RXF393 cells assessed as cell growth at 10^-5 M after 48 hrs by SRB assay
Assay type: functional
Conditions: RXF 393, 48 h, read-out: Activity

Compound	growth at 10 µM [%]
COc1cccc(-c2nc3sccn3c2-c2ccnc(NCCNC(=O)c3cccc(C(F)(F)F)c3)n2)c1	60.5

Test system: SR
Test: Anticancer activity against human SR cells assessed as cell growth at 10^-5 M after 48 hrs by SRB assay
Assay type: functional
Conditions: read-out: Activity
Outline: as §2

Compound	growth at 10 µM [%]
COc1cccc(-c2nc3sccn3c2-c2ccnc(NCCNC(=O)c3cccc(C(F)(F)F)c3)n2)c1	63.2
